As a reminder, the inhibition is the relative decrease from the control value, in per cent.

The campaign covered roughly 340,000 compounds. About 540 (0.16%) were called active. Shown is part of a subset that was picked to be rich in actives. Values without a mark were called inactive.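 How the source made its calls: active means inhibition above about 35% when tested at 20 µM (limit read from the data); inactive means the rest.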

The target of the test is Hexokinase HKDC1 (Homo sapiens) (UniProt Q2TB90). The test is described as follows: blockers of human HKDC1 enzyme activity – biochemical, fluorescence, uHTS, primary screen (AID 493160).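 Further: plate controls were DMSO wells with enzyme for no effect and DMSO wells lacking enzyme for full effect.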 As to conditions: recombinant HKDC1, G6PDH/diaphorase resazurin coupled fluorescence; at 20 µM; stronger effect = higher value. In outline: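 Test system: HK5 enzyme. Quantity: 5 µg/mL HK5 final. Reagent: glucose and ATP substrates. Schedule: 90 min reaction incubation at room temperature, dark. Technique: resazurin-to-resorufin fluorescence via G6PDH and diaphorase coupling, 525/613 nm. Control set: DMSO wells with and without enzyme mix.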
Sequence of Hexokinase HKDC1 (Homo sapiens) (Q2TB90 whole entry, looked up): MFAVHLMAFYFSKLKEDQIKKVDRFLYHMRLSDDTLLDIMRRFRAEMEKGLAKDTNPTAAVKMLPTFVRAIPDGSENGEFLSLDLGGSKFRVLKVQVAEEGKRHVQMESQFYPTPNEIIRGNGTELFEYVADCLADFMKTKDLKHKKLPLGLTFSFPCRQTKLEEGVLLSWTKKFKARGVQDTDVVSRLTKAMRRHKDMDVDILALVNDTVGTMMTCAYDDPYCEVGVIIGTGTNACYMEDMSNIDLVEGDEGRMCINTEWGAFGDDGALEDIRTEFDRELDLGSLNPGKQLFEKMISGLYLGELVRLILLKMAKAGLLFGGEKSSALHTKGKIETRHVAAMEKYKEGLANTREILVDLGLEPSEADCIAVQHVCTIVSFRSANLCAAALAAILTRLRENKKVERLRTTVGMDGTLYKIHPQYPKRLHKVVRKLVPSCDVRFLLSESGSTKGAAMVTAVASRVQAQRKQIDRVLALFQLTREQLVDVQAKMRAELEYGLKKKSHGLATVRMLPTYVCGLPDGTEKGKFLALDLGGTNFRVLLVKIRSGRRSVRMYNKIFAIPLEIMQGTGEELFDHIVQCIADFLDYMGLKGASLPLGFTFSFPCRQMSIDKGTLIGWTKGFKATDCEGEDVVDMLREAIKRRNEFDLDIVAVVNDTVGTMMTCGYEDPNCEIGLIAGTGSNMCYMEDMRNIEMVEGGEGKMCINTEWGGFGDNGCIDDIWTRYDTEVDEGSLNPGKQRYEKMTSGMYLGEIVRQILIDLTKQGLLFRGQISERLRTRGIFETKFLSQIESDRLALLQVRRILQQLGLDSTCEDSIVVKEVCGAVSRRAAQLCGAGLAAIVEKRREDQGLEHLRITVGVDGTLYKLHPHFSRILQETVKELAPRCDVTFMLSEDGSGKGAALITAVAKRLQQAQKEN
(In general: Alamar Blue is a resazurin reagent that responds to reducing activity.)
In the case of `CC1CN(C2CCN(C(=O)COc3ccccc3)CC2)CC(C)O1` (stereo unspecified), the inhibition is 1.62%.

For `COc1ccc(Nc2ncc(C(=O)N3CCN(c4ccccc4OC)CC3)c3ccccc23)cc1`, the inhibition is 3.14%.

Consider `O=C1C(=O)N(CC2COc3ccccc3O2)c2ccccc21` (stereo unspecified), for which the inhibition is 19.1%.

Turning to `C=CC[C@@H](CC(=O)N[C@@H](CO)Cc1ccccc1)C(=O)N[C@H](COC(=O)[C@H](CC=C)CC(=O)OC(C)(C)C)Cc1ccccc1`, the inhibition is -4.61%.

For the compound `Cc1ccc(CNC(=O)CCNS(=O)(=O)c2cccc3nonc23)cc1`, the inhibition was 10.6%.

In the case of `CCCc1nc2oc3c(=O)[nH]cnc3c2c2c1COC(C)(C)C2`, the inhibition is 27.4%.

With `CC(=O)N1CSCC1C(=O)O` (stereo unspecified), the inhibition was -1.3%.

`CN(C(=O)CSc1cccc[n+]1[O-])C1CCCCC1`: the inhibition was -5.14%.

As to `CCN(CC(=O)Nc1ccc2c(c1)OCO2)S(=O)(=O)c1ccccc1`, the inhibition is -0.97%.

For `O=C(Nc1ccc(S(=O)(=O)Nc2ncccn2)cc1)c1cncc(Br)c1`, the inhibition was -5.17%.

In the case of `COc1ccc2c(c1)C(SCC(=O)NCc1ccccc1)CC(C)(C)O2` (stereo unspecified), the inhibition was 3.48%.

For the compound `O=c1[nH]n2c(-c3ccccc3)nc(O)c2c2ccccc12`, the inhibition is -18.8%.

As to `O=C1N[C@@H](Cc2ccccc2)C(=O)N2[C@H]1C[C@]1(Br)c3ccccc3N(S(=O)(=O)c3ccccc3)[C@H]21`, the inhibition is 8.21%.

Turning to `COc1cc(Cl)c(C)cc1NC(=O)CSc1nnc(CN2CCCC2)o1`, the inhibition was -4.86%.

For the compound `O=S(=O)(NN=C1CCCCCCC1)c1ccc(Br)cc1`, the inhibition is 3.73%.

As to `COc1ccccc1CNC(=O)[C@@H]1CCCN1C(=O)[C@@H]1Cc2ccccc2CN1C(=O)OC(C)(C)C`, the inhibition was 3.72%.

In the case of `COc1ccc(O)c(C(=O)c2cnc3onc(C(C)C)c3c2)c1`, the inhibition is -4.62%.

Take `CCOC(=O)CSc1nc2ccc(C)cc2n2cnnc12`: the inhibition is 53% (active).

Take `CCOC(=O)/C(=C\c1ccc([N+](=O)[O-])cc1)C(=O)c1cc(C(C)=O)c(Nc2ccccc2)s1`: the inhibition is 33.5%.

On to `O=C(NCc1ccc2c(c1)OCO2)c1c(O)nc2sccn2c1=O`, for which the inhibition is 6.57%.

Take `CCc1[nH]nc(C(=O)N2CCCC(CNS(=O)(=O)c3cccs3)C2)c1C` (stereo unspecified): the inhibition is -4.96%.

On to `NS(=O)(=O)c1ccc(CCNC(=O)c2nc(CS(=O)(=O)c3ccc(Cl)cc3)no2)cc1`, for which the inhibition is 4.98%.

For `CCOC(=O)c1ccc(NC(=O)c2nc[nH]c2C(=O)N[C@@H](CCCCNC(=O)OC(C)(C)C)C(=O)OC(C)(C)C)cc1`, the inhibition is 3.03%.

Regarding `O=C(COc1ccccc1)Nc1cc2c3c(c1)CC(=O)N3CCC2`, the inhibition is -4.21%.

On to `O=c1oc2ccccc2c(=O)c2ccccc12`, for which the inhibition is -8.91%.

On to `O=C(CNC(=O)Cc1ccccc1)NCC(=O)OCC(=O)c1ccccc1Cl`, for which the inhibition was 8.72%.

Take `CC(NC(=O)c1ccccc1)C(=O)Nc1ccccc1` (stereo unspecified): the inhibition is -6.92%.

Take `C=CCN(Cc1nc(-c2cc(OC)c3c(c2)OCO3)oc1C)C1CCS(=O)(=O)C1` (stereo unspecified): the inhibition is -3.24%.

Consider `O=C(COC(=O)Cn1cnc2ccccc2c1=O)NCc1ccccc1Cl`, for which the inhibition is -10.3%.

In the case of `CCc1cc(CNC(=O)CC2C(=O)NCCN2CC2CCCCC2)on1` (stereo unspecified), the inhibition is -15.1%.

On to `COCCNC(=O)c1ccc(-n2c(SCc3cccnc3)nc3ccccc3c2=O)cc1`, for which the inhibition is -1.32%.

For `CCN(Cc1ccccc1)S(=O)(=O)c1cc2c3c(c1)CCN3C(=O)CC2`, the inhibition was 4.66%.

Take `C=CCn1c(CCNC(=O)c2ccccc2F)nnc1SCC(=O)Nc1ccc(OC)cc1`: the inhibition is -6.44%.

Regarding `CC(=O)c1c(C)[nH]c(C(=O)COC(=O)c2cccc(S(=O)(=O)N(C)c3ccccc3)c2)c1C`, the inhibition is 16.7%.

As for `Cc1ccc2c(c1)N(S(=O)(=O)c1cc(-c3cc(C)no3)ccc1C)CCO2`, the inhibition is 1.39%.

Turning to `COc1ccc(CCN2CNc3c(c(=O)n(C)c(=O)n3C)C2)cc1OC`, the inhibition was 6.26%.

On to `CC(=O)Nc1ccc(S(=O)(=O)N(CCc2ccccc2)CC(=O)N/N=C/c2ccc(C(=O)O)cc2)cc1`, for which the inhibition was -2.7%.

As for `Cc1cc(Cl)ccc1NC(=S)N1CCC(C(N)=O)(N2CCCCC2)CC1`, the inhibition is -7.07%.

Consider `C=CCNC(=O)c1cc2nc(C3CC3)cc(C(F)F)n2n1`, for which the inhibition was 14%.

As for `CCn1c(SCC(=O)Nc2cc(C)ccc2C)nnc1-c1cnccn1`, the inhibition was 2.21%.

For `COc1ccc(CCNc2nc3ccc(C)cc3n3cnnc23)cc1OC`, the inhibition is 8.2%.

Regarding `Cc1nc2nc(COc3ccccc3)[nH]n2c(=O)c1C`, the inhibition was 0.17%.

`Cc1ccc(CN2CCNC(=O)C2CC(=O)NCc2csc(C(C)C)n2)cc1` (stereo unspecified): the inhibition is -3.03%.

With `Cc1cccc([C@@H]2[C@@H]3C(=O)N(C)C(=O)[C@@H]3[C@@H]3C(=O)Nc4ccccc4C(=O)N23)c1`, the inhibition is -0.25%.

As for `CCCCN(C(=O)c1cccc(N2C(=O)c3ccccc3C2=O)c1)c1c(N)n(CCCC)c(=O)[nH]c1=O`, the inhibition is -1.42%.

As for `CCN(CC)C(=O)C(=O)c1cn(CC(=O)NCc2ccc3c(c2)OCO3)c2ccccc12`, the inhibition is -5.09%.

Regarding `N#CCSc1nc2ccc(N3CCOCC3)cc2c(=O)n1CCc1ccccc1`, the inhibition was 10.5%.

Take `C/C(=N\NC(=O)COc1ccc(C)cc1[N+](=O)[O-])c1ccc2c(c1)OCCO2`: the inhibition is 2.16%.

With `COc1ccc(CN(Cc2ccc(OC)cc2)C(=O)c2cccs2)cc1`, the inhibition is 1.52%.

Turning to `Cc1ccc(Nc2nnc(SC(C)C(=O)NC3CC3)s2)cc1` (stereo unspecified), the inhibition was -5.42%.

For the compound `O=C(c1cccnc1)N(Cc1ccccc1)C(=O)c1cccnc1`, the inhibition was -5.95%.

As for `O=C(CNC(=O)c1cc(=O)[nH]c2ccccc12)Nc1ccc(F)c(F)c1`, the inhibition was -8.3%.

Take `CC(=O)N(C1=C(Cl)C(=O)c2ccccc2C1=O)c1ccc(C(=O)O)cc1`: the inhibition is 52.2% (active).

Consider `Cc1noc(/C=C/c2ccco2)c1S(=O)(=O)N1CCC(C(=O)Nc2ccc(Cl)cn2)CC1`, for which the inhibition was -6%.

`Nc1ccc2nc3c(=O)[nH]c(=S)[nH]c3nc2c1`: the inhibition was 69.9% (active).

`CCOc1ccccc1-c1nc(CN2CCC(C(=O)N3CCOCC3)CC2)c(C)o1`: the inhibition is -3.93%.

As to `COc1ccc(N(C(=O)c2cccnc2)S(=O)(=O)c2ccc(OC)c(OC)c2)cc1`, the inhibition was -5.15%.

As to `O=S(N1CCCCCC1)C12CC3CC(CC(C3)C1)C2` (stereo unspecified), the inhibition was -7.44%.

With `COc1cc(OC)cc(C(=O)NCC(=O)N2CCCCCCC2)c1`, the inhibition was -3.62%.

In the case of `CCOC(=O)CCP(=O)(O)C(O)(c1ccccc1)c1ccccc1`, the inhibition is -11.5%.

Take `N#Cc1ccc(C2N=C(c3ccccc3)NO2)cc1` (stereo unspecified): the inhibition was 0.41%.

For `O=C(/C=C(O)/C=C/c1ccc(O)cc1)/C=C/c1ccc(O)cc1`, the inhibition is 5.34%.

As for `Cc1ccc(CNC(=O)CCS(=O)(=O)c2ccc3c(c2)CC(C)N3C(=O)C2CC2)o1` (stereo unspecified), the inhibition was -0.82%.

`CC(=O)N(CC1CCCO1)C1(C(=O)NC2CCCC2)CCCCC1` (stereo unspecified): the inhibition is 2.48%.

On to `CCC(=C/c1sc2ccc3ccccc3c2[n+]1C)/C=C1\Sc2ccc3ccccc3c2N1C`, for which the inhibition was 45% (active).

With `CCOC(=O)C1CCN(C(=O)CC2C(=O)N(Cc3ccccc3)C(C)c3nc4ccccc4n32)CC1` (stereo unspecified), the inhibition was -7.65%.

As to `COc1ccc(CN2CC(C(=O)NCCc3ccc(Cl)cc3)CC2=O)cc1` (stereo unspecified), the inhibition is -3.16%.

In the case of `O=C(O)CCCCCCCCCC[n+]1ccccc1`, the inhibition was -10.3%.

In the case of `CCc1c(Nc2ccccc2Cl)nc(N)[nH]c1=O`, the inhibition is -5.05%.

`O=Cc1cn(-c2ccccc2)nc1-c1ccccn1`: the inhibition is -7.78%.

As to `CCCCn1c(N)c(N(CCOC)C(=O)COc2c(C)cccc2C)c(=O)[nH]c1=O`, the inhibition is -3.46%.

`CC(C)CCSc1ncnc2c1oc1nc3c(cc12)COC(C)(C)C3`: the inhibition was 1.9%.

For `CC1CCN(S(=O)(=O)c2ccc(S(=O)(=O)NCc3cccnc3)cc2)CC1`, the inhibition was -6.19%.

Regarding `Cc1cc2cc3c(N)[nH]nc3nc2cc1C`, the inhibition is 1.11%.

As for `Cc1cc(Cl)c2oc(C(=O)N3CCC(O)(c4ccccc4)CC3)c(C)c2c1`, the inhibition is -1.23%.

On to `NC(=O)C1CC=CCC1C(=O)OCC(Cl)=C(Cl)Cl` (stereo unspecified), for which the inhibition is -10.8%.

The values are drawn from PubChem BioAssay AID493160 (Sanford-Burnham Center for Chemical Genomics, 2011).
